MPTP block = blocks calcium-induced mitochondrial swelling; 1.4% of 360,000 active; AID 602449; inhibition, % at 10 µM; isolated mouse mitochondria, Ca2+ swelling absorbance, 30 min;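 active = inhibition of 50% or more, scaled per plate between neutral and stimulator controls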;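 note: 0% = DMSO wells given calcium and 100% = 1 mM EGTA wells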
iPSC survival up = enhancers of human iPSC single-cell survival; hiPSC single-cell survival, ATPlite luminescence; 100% = ROCK inhibitor wells, 0% = DMSO; survival enhancement, % at 20 µM; 0.044% of 360,000 active; in the data active = survival enhancement above about 18%;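 note: cells exposed to compounds for 16 hours before the ATP read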
Exocytosis inh = blocks lytic granule exocytosis; inhibition, % at 10 µM; AID 651702; 0.66% of 360,000 active; TALL-104 LAMP-1 surface exposure, flow cytometry; cells stimulated with thapsigargin and PMA;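 active = inhibition above about 55%, limit read from the data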
beta cell repl = inducers of beta-cell replication in MIN6 cells. MIN6 cells proliferation, ATPlite luminescence, 48 h; cells starved in 0.2% serum; 100% = growth in 10% serum. proliferation, % at 10 µM. 0.29% of 330,000 active;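 active = compounds whose signal lies at least 3.5 SD above the mean of all wells on their plate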;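 note: 0% = DMSO-treated cells in low-serum medium and 100% = 10% serum control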
UBC13 polyUb = human UBC13 polyubiquitination inhibition; 0.47% of 330,000 active; inhibition, % at 20 µM; UBC13 polyubiquitin chain formation, TR-FRET; in the data active = inhibition above about 45%, passing the limit was not always enough
Target sequence (P61088 whole entry, looked up): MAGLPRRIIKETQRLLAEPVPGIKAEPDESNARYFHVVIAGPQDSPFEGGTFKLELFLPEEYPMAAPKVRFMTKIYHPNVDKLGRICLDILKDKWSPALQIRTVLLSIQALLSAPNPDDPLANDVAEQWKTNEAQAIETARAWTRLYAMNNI
Apaf-1 inh = blocks human Apaf-1 apoptosome activity | O14727 | reconstituted apoptosome caspase-3 activity, DEVD-Rh110 fluorescence | inhibition, % at 20 µM | 0.71% of 330,000 active | AID 489030; active = inhibition of at least 40% at 20 µM;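 note: plate controls were DMSO wells for no effect and DEVD-CHO caspase inhibitor wells for full effect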
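Assay system: Apoptosome proteins | Medium: pH 7.5 Hepes buffer with CHAPS, BSA, DTT | Also added: Cytochrome c and DEVD-Rh110 substrate | Times: 30 min plus 50 min, RT | Detection: Rhodamine 110 fluorescence at Ex 480/Em 540 nm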
Apaf-1 inh conf = Apaf-1 inhibition, single-dose confirmed. shares compounds with Apaf-1 inh. reconstituted apoptosome, caspase-3 DEVD-Rh110 fluorescence. inhibition, % at 20 µM. 25% of 1,800 active. AID 504614;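 active = mean inhibition of at least 40% at 20 µM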;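 note: plate controls were DMSO wells for no effect and DEVD-CHO caspase inhibitor control wells for full effect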
Rh110 interf inh = counter-screen for Apaf-1 inhibitors: fluorescence interference; shares compounds with Apaf-1 inh; AID 504615; Rh110 fluorescence interference, quenched caspase reaction; activation (fluorescence interference), % at 20 µM; 1,800 tested, under 10 active;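 active = signal rise of 40% or more at 20 µM, treated as a fluorescence artifact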
Apaf1 inh interf = shows fluorescence interference in the Apaf-1 inhibitor assay format. AID 588538. IC50, µM. shares compounds with Apaf-1 inh. 460 tested, under 10 active. fluorescence interference counterscreen, Apaf-1 assay format; call rule not given here
Numbers without * were called inactive; ? = inconclusive; . = no result given. Hits are enriched below; roughly 3% of the tested compounds scored in any of these assays.

SMILES	MPTP block	iPSC survival up	Exocytosis inh	beta cell repl	UBC13 polyUb	Apaf-1 inh	Apaf-1 inh conf	Rh110 interf inh	others
CCOC(=O)c1[nH]c(=O)c2ccccc2c1O	-1	-2	0	0	8	75*	26	4
CC1(C(=O)NS(=O)(=O)c2cccc(Cl)c2)CCN1C(=O)c1ccccc1 (configuration not stated)	0	0	-5	.	.	.	.	.
COc1ccc(C(=O)Nc2ccc(OCC(F)(F)C(F)F)c(C(F)(F)F)c2)cc1OC	1	5	1	-4	3	9	.	.
COc1ccccc1N(CC(=O)Nc1ccc2c(c1)OCCO2)S(C)(=O)=O	-1	1	5	-1	7	-6	.	.
CCCCCCCCCCCCN1[C@@H](CC(=O)O)c2cc(C(F)(F)F)ccc2S1(=O)=O	14	-1	-3	-8	-39	41*	26	8
COc1ccccc1-n1c(N)c(C(=O)NCC2CCCO2)c2nc3ccccc3nc21 (configuration not stated)	1	-1	1	0	0	69*	15	7
CC1(C(=O)Nc2ccccc2)CCN1C(=O)C1(c2ccccc2)CC1 (configuration not stated)	2	4	-2	.	.	.	.	.
Cc1cccc(S(=O)(=O)C(C#N)c2nc3ccccc3nc2N2CCCC2)c1 (configuration not stated)	0	6	5	-6	-38	55*	20	5
O/C=c1\ccc2cccc3nc(C(F)(F)F)nc1c23	22	0	-17	-5	-135	79*	86*	-40	Apaf1 inh interf=20*
Cc1[nH]n(-c2ccccc2)c(=O)c1N=Nc1nccs1	21	0	1	-5	-207	73*	35	19
Cc1ccc(OC(C)C(=O)N(C)c2ccccc2)c([N+](=O)[O-])n1 (configuration not stated)	1	0	2	-1	1	-4	.	.
CC(OC(=O)c1ccccc1NCCO)C(=O)NCC(=O)Nc1ccc(F)c(F)c1F (configuration not stated)	0	0	10	-4	9	7	.	.
COc1ccc(S(=O)(=O)NCc2ccc3c(c2)cc(C)n3C)cc1	3	-1	5	-3	-4	51*	17	3
O=C(N/N=C/c1ccc2nccnc2c1)c1ccccc1O	.	.	.	-5	-26	8	.	.
COc1ccc(-n2nc3cc(N)c(Br)cc3n2)cc1	2	0	16	-4	3	69*	4	4
O=C1NC[C@H](Cc2ccccc2)N(CC2CCN(CC3CCCC3)CC2)C1=O	0	0	1	.	.	.	.	.
Oc1ccc(NCc2ccccc2OCc2ccccc2F)cc1	1	-3	9	-4	1	92*	30	10
CC(C)(CSc1ncccn1)NS(=O)(=O)c1ccccc1	-1	-1	2	-1	0	1	.	.
O=C(OCC(=O)N1CCN(C(=O)c2ccco2)CC1)c1cc(F)c(F)cc1Cl	-2	1	0	-5	-14	7	.	.
CC1=[N+](C)c2ccc3ccccc3c2C1(C)C	2	-5	-6	-6	-43	42*	16	1
O=C(O)C1C(c2ccccc2)C(C(=O)OCc2ccco2)C1c1ccccc1 (configuration not stated)	3	2	0	-2	-11	3	.	.
Cc1ccc(C)c(S(=O)(=O)C(C#N)c2nc3ccccc3nc2N2CCCC2)c1 (configuration not stated)	-2	5	-3	-7	-36	87*	12	1
NCCN1CCN(S(=O)(=O)c2ccc([N+](=O)[O-])cc2)C=C1c1ccc(Cl)cc1	0	-1	18	0	31	43*	17	-1
COC(C/C=C/[C@@H](O)[C@H](C)OCc1ccccc1)OC	-2	-2	7	5	8	0	.	.
CCOC(=O)c1c(C)nc(C)c(C(=O)OCC)c1-c1cccc([N+](=O)[O-])c1	-1	5	-10	.	.	.	.	.
SMILES	MPTP block	iPSC survival up	Exocytosis inh	beta cell repl	UBC13 polyUb	Apaf-1 inh	Apaf-1 inh conf	Rh110 interf inh	others
C/C(=C\C(=S)Nc1ccccc1)Nc1cccc2ccccc12	2	-2	12	-6	-34	97*	22	9
O=c1[nH]c(C2CCCN(S(=O)(=O)c3ccccc3F)C2)nc2c1nnn2Cc1ccccc1Cl (configuration not stated)	2	0	23	-4	0	41*	35	14
Cc1nn2c(-c3ccncc3)nnc2c2ccccc12	-3	-3	4	0	-3	74*	86*	1	Apaf1 inh interf=>100
O=C(NCc1ccccc1)C1C(c2ccc3c(c2)OCO3)=Nc2ccccc2N1C(=O)c1cccc2ccccc12 (configuration not stated)	1	.	-4	.	.	.	.	.
O=C(/C=C/c1ccco1)NCC(=O)N/N=C/c1ccc(Cl)cc1	2	1	1	-1	6	0	.	.
Cc1cc(C(=O)Nn2c(C)nc3ccccc3c2=O)ccc1[N+](=O)[O-]	0	0	5	2	9	-1	.	.
CC(=O)Nc1ccc2nc3ccccc3nc2c1	2	0	-2	-2	-28	50*	9	2
CN(C)C=Nc1ccc2nc3c(cc2c1)[nH]c1ccccc13	1	-1	10	-7	?	46*	44*	-2	Apaf1 inh interf=>100
COc1ccc(S(=O)(=O)N2CCCCCC2)cc1C(=O)NCCc1ccccc1	1	0	-2	1	10	47*	36	-7
CCn1c(SCC(=O)N/N=C/C=C\c2ccco2)nc2ccccc21	10	0	-10	-2	1	47*	16	-6
CCN(CC)CCNC(=O)c1ccc(NC(=O)C2CC(=O)N(CCc3ccc(OC)c(OC)c3)C2)cc1 (configuration not stated)	-2	0	34	-1	27	47*	31	0
COc1ccc(C(=O)c2[nH]c(N)c(C(=O)NCCc3c[nH]c4ccccc34)c2-c2ccc(OC)c(OC)c2)cc1	1	0	-2	.	.	.	.	.
O=C(CSc1nnc2ccccn12)c1ccc(Cl)cc1	0	0	-1	-5	-1	2	.	.
CCC(=O)N(CCc1ccccc1C)Cc1cc2cc3c(cc2[nH]c1=O)OCO3	-4	3	-3	-2	4	41*	8	3
CCCCn1c(N)c(N(Cc2ccccc2OC)C(=O)c2ccc(N3CCCC3=O)cc2)c(=O)[nH]c1=O	0	0	-4	3	2	0	.	.

High-throughput results from PubChem.
